Bioassay records (PubChem)
This is a sample that favours compounds with a hit; in the whole collection about 2.5% have one here.
OX1R antag-1 – OX1R (human) antagonism | O43613 | AID 485270 | OX1R-expressing cells, FRET antagonist read-out | 1.8% of 330,000 active | inhibition, % at 6.6 µM; in the data active = inhibition mostly above about 38%, no sharp cut-off; inactive = mostly below about 40%;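 also: 0% = agonist challenge alone and 100% = reference antagonist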
OX1R antag-2 – antagonists of human orexin 1 receptor | inhibition, % at 5 µM | 0.43% of 330,000 active | CHO/OX1R cells, Fluo-8 calcium fluorescence, orexin A | O43613;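 active = inhibition above its plate's threshold, mean inhibition of all tested compounds on the plate plus 3 SD, cut at about 37% in these data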;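 also: 0% = orexin A challenge wells and 100% = SB-334867-A antagonist wells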
TRPML3 agonist – activates the human TRPML3 channel | 0.29% of 220,000 active | Q8TDD5 | HEK293 TRPML3-YFP, Fluo-8 calcium fluorescence; 100% = the carbachol control signal | activation, % at 3 µM;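 active = activation above its plate's cutoff, the mean activation of the plate's test wells plus 3 SD, cut at about 12% in these data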;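 also: 0% = DMSO only wells and 100% = carbachol wells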
Target sequence (Q8TDD5 whole entry, looked up): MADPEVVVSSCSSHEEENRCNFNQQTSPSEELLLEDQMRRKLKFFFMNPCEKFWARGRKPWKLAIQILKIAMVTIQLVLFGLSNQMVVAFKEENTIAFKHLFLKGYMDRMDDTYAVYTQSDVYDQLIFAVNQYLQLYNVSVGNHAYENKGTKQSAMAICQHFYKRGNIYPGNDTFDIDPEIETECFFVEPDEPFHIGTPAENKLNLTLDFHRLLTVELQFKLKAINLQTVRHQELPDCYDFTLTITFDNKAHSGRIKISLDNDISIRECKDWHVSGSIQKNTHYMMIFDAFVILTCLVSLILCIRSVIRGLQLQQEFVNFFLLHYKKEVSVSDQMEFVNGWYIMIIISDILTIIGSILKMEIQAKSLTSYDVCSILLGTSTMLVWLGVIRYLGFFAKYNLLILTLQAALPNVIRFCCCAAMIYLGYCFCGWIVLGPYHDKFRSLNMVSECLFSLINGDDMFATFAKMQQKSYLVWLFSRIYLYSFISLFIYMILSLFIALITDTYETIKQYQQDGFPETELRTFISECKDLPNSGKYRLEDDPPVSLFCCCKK
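system = HEK293 cells stably carrying human TRPML3-YFP | doses = one concentration, 3 µM nominal, 0.3% DMSO | timing = dye loading 1 h 37 °C then 30 min ambient, 125 s read | detection = Fluo-8 calcium dye fluorescence, ex 470-495, em 515-575 nm | benchmarks = high control carbachol 87 µM, low control DMSO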
TRPN1 ag – agonists of zebrafish TRPN1 channel; activation, % at 3 µM; 0.18% of 220,000 active; HEK293 zebrafish TRPN1-YFP, Fluo-8 calcium fluorescence; 100% = response to 87 µM carbachol;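 active = activation above its plate's cutoff, the mean activation of test wells on that plate plus 3 SD, cut at about 19% in these data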;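 also: 0% = DMSO alone and 100% = 87 µM carbachol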
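Material: zebrafish TRPN1-YFP in HEK293 cells; Doses: single test compound dose, 3 µM nominal, 0.3% DMSO; Timing: dye loading 1 h at 37 °C, then 30 min room temperature; Technique: intracellular calcium fluorescence with Fluo-8; Benchmarks: high carbachol 87 µM, low DMSO alone.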
CHO parental Ca – signal in parental CHO cells, OX1R antagonist counter-screen | parental CHO-K1, ATP-induced calcium, Fluo-8 fluorescence | inhibition, % at 5.6 µM | 0.63% of 330,000 active | AID 463079;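 active = inhibition above that plate's mean sample inhibition plus 3 SD, cut at about 26% in these data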;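 also: 0% = ATP-challenged DMSO wells and 100% = DMSO wells without ATP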
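Assay system – parental CHO cells · Reagent – ATP stimulus · Detection – intracellular calcium via Fluo-8 no-wash fluorescent dye · Evaluation – percent inhibition of ATP-evoked calcium rise, normalized to controls · Controls – ATP wells versus no-ATP DMSO wells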
OX1R Fluo8 conf – OX1R (human) antagonism, confirmed | shares compounds with OX1R antag-2 | CHO/OX1R cells, orexin A calcium Fluo-8 fluorescence | inhibition, % at 5 µM | 38% of 1,100 active | AID 492963; in the data active = inhibition above about 29%;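 also: 0% = agonist challenge alone and 100% = reference antagonist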
CHO Ca counter – counter-screen for OX1R antagonists: effect in parental CHO cells; shares compounds with OX1R antag-2; parental CHO-K1, ATP-induced calcium, Fluo-8 fluorescence; inhibition, % at 5.6 µM; 9.3% of 1,100 active; AID 492965;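 active = inhibition above a per-plate limit, the mean inhibition of that plate's test compounds plus 3 SD, cut at about 25% in these data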;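 also: 0% = ATP challenge with DMSO and 100% = DMSO without ATP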
OX1R HTRF conf – OX1R (human) antagonism, HTRF confirmed. shares compounds with OX1R antag-1. OX1R-expressing cells, HTRF antagonist assay. inhibition, % at 6.6 µM. 49% of 1,800 active. AID 492964; in the data active = inhibition above about 55%;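 also: CHO cells expressing OX1R stimulated with orexin A at about EC80; 0% = agonist challenge alone and 100% = reference antagonist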
CHO-K1 HTRF – counter-screen: parental CHO-K1 HTRF response; shares compounds with OX1R antag-1; parental CHO-K1 cells, HTRF counterscreen; inhibition, % at 6.6 µM; 48% of 1,800 active; AID 493232; in the data active = inhibition above about 17%;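 also: 0% = agonist challenge with vehicle and 100% = vehicle alone without agonist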
* marks the source's active call; other numbers are inactive results.

`O=C(C1CCCN1S(=O)(=O)c1cccc2cccnc12)N1CCn2c1nc1ccccc12` (stereo not given) gave OX1R antag-1 95.9*, OX1R antag-2 44.9*, TRPML3 agonist -1.3, TRPN1 ag 0.2, CHO parental Ca -6.0, OX1R Fluo8 conf 53.5*, CHO Ca counter -4.8, OX1R HTRF conf 89.6* and CHO-K1 HTRF 1.9.
Screening Cc1cc(NC(=O)CSc2nc3ccccc3[nH]2)n(-c2ccccc2)n1 returned OX1R antag-1 59.9*, OX1R antag-2 60.7*, TRPML3 agonist 0.0, TRPN1 ag 1.1, CHO parental Ca -34.6, OX1R Fluo8 conf 26.7, CHO Ca counter -18.1, OX1R HTRF conf 61.9* and CHO-K1 HTRF -9.4.
For CCN(CC(=O)Nc1c(F)cccc1F)C(=O)CCC(=O)c1ccc(C)cc1 the results were OX1R antag-1 11.5, OX1R antag-2 -35.7 and CHO parental Ca -22.3.
`COc1cc(NC(=S)N2CCN(S(=O)(=O)c3ccc(C)cc3)CC2)cc(OC)c1` gave OX1R antag-1 16.1, OX1R antag-2 -8.7 and CHO parental Ca -12.6.
Screening COc1ccccc1N1C(=O)c2cccc3c(N(C)CCO)ccc(c23)C1=O returned OX1R antag-1 4.0, OX1R antag-2 3.6 and CHO parental Ca 8.2.
For COc1ccc(CCNc2cc(C)[nH]c(=O)c2)cc1OC the results were OX1R antag-1 44.8*, OX1R antag-2 31.4, CHO parental Ca -3.0, OX1R Fluo8 conf 4.9, CHO Ca counter 3.6, OX1R HTRF conf 18.1 and CHO-K1 HTRF 5.1.
`O=S(=O)(NCCOc1ccccc1Cl)c1ccc2oc3ccccc3c2c1` gave OX1R antag-1 99.0*, OX1R antag-2 54.8*, TRPML3 agonist 0.7, TRPN1 ag 0.6, CHO parental Ca 10.1, OX1R Fluo8 conf 8.1, CHO Ca counter -8.5, OX1R HTRF conf 66.0* and CHO-K1 HTRF -9.0.
For CCSc1nnc(NC(=O)c2ccc3ccccc3n2)s1 the results were OX1R antag-1 93.5*, OX1R antag-2 78.8*, TRPML3 agonist 0.0, TRPN1 ag 1.1, CHO parental Ca -0.9, OX1R Fluo8 conf 43.5*, CHO Ca counter -1.6, OX1R HTRF conf 92.0* and CHO-K1 HTRF 6.7.
CCN(CC)c1ccc2c(c1)oc(=O)c1c(Cl)cc(=O)oc12 was read as OX1R antag-1 21.8, OX1R antag-2 28.5, TRPML3 agonist 1.1, TRPN1 ag -0.1, CHO parental Ca 16.4, OX1R Fluo8 conf 79.9* and CHO Ca counter 56.0*.
Screening Cc1ccc2sc3ccc(NC(=O)c4ccccc4Cl)cc3c(=O)c2c1 returned OX1R antag-1 71.2*, OX1R antag-2 36.8, TRPML3 agonist 0.8, TRPN1 ag 1.2, CHO parental Ca -16.8, OX1R Fluo8 conf 20.7, CHO Ca counter 4.5, OX1R HTRF conf 72.1* and CHO-K1 HTRF 18.2*.
Cc1ccc(NC(=O)C2CCCN2C(=O)Oc2ccccc2)c(C)c1 (stereo not given) was read as OX1R antag-1 0.1, OX1R antag-2 -15.8, TRPML3 agonist 0.6, TRPN1 ag -1.0 and CHO parental Ca -15.9.
For COc1ccc(CN2C(=O)NC(C)(c3ccc(C)cc3)C2=O)cc1F (stereo not given) the results were OX1R antag-1 7.6, OX1R antag-2 55.6*, TRPML3 agonist 0.3, TRPN1 ag 0.6, CHO parental Ca -19.8, OX1R Fluo8 conf -1.5 and CHO Ca counter 2.0.
`CCc1ccc(-c2cc(C)no2)cc1S(=O)(=O)NCCCN1CCN(c2ccccc2)CC1` gave OX1R antag-1 41.0*, OX1R antag-2 32.5, CHO parental Ca 5.5, OX1R Fluo8 conf 13.3, CHO Ca counter -6.0, OX1R HTRF conf 31.2 and CHO-K1 HTRF -1.4.
